Paper PMC2223364 (The Journal of General Physiology, 1999)
Values joined by “and” are separate entries in the source; they are usually repeats but may differ in a detail not shown here. Equal entries are not always repeated. Where two headings read alike, the source gives them in different places. Ends that are not written are not given here.

Key:
[1] = target: rat muscle maxi-KCa channel (large conductance Ca^2+-activated K^+ channel), intracellular site; experiment: Single-channel substate kinetics of one Kunitz inhibitor; type: biochemical
Outline: (§1)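 Single rat skeletal muscle maxi-KCa channels were taken from plasma membrane vesicles and fused into planar bilayers of 80% POPE/20% POPC. Recordings used symmetrical 50 mM KCl and 10 mM MOPS-KOH, pH 7.4. Internal CaCl2 was 200 μM, raised to 500 μM in some experiments to keep open probability >0.9. Holding was +30 mV at 20–23°C, with Ag/AgCl electrodes and agar-KCl bridges.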

[2] = target: rat muscle maxi-KCa channel (large conductance Ca^2+-activated K^+ channel), intracellular site; experiment: Ligand interaction of BPTI and DTX-I on single maxi-KCa channels, planar bilayer; type: biochemical
Outline: as §1

[3] = target: rat muscle maxi-KCa channel, intracellular sites (Rattus norvegicus, UniProt Q62976); experiment: Ligand interaction of BP and DTX-I on single maxi-KCa channels, planar bilayer; type: biochemical
Outline: as §1

[4] = target: rat muscle maxi-KCa channel, internal pore (Rattus norvegicus, UniProt Q62976); experiment: Single-channel block by ball peptide homologue; type: biochemical; conditions: for Kd: BP alone, +30 mV, 50 mM KCl, pH 7.4
Outline: as §1

[5] = tested on: maxi-KCa channel (external TEA site); experiment: Fast block by external TEA in absence and presence of internal DTX-I; type: biochemical, rat; conditions: 460 nM DTX-I; P = 0.1
Outline: as §1

maxi-KCa channels = conditions: cited from earlier work
[6] = tested on: cyclic nucleotide–gated channels; conditions: ref Kramer et al., 1994; cited from earlier work
[7] = tested on: serine proteinases (chymotrypsin/trypsin family); conditions: BPTI and related Kunitz molecules; ref Dufton, 1985; Capasso et al., 1997; cited from earlier work
[8] = tested on: maxi-KCa channel (external ChTX site); experiment: Slow block by external charybdotoxin in absence and presence of internal DTX-I; type: biochemical, rat
[9] = read-out: Kd (studied alone), abstract, one-site binding kinetics, unoccupied channel

Chain of rat muscle maxi-KCa channel, internal pore (Q62976 whole entry): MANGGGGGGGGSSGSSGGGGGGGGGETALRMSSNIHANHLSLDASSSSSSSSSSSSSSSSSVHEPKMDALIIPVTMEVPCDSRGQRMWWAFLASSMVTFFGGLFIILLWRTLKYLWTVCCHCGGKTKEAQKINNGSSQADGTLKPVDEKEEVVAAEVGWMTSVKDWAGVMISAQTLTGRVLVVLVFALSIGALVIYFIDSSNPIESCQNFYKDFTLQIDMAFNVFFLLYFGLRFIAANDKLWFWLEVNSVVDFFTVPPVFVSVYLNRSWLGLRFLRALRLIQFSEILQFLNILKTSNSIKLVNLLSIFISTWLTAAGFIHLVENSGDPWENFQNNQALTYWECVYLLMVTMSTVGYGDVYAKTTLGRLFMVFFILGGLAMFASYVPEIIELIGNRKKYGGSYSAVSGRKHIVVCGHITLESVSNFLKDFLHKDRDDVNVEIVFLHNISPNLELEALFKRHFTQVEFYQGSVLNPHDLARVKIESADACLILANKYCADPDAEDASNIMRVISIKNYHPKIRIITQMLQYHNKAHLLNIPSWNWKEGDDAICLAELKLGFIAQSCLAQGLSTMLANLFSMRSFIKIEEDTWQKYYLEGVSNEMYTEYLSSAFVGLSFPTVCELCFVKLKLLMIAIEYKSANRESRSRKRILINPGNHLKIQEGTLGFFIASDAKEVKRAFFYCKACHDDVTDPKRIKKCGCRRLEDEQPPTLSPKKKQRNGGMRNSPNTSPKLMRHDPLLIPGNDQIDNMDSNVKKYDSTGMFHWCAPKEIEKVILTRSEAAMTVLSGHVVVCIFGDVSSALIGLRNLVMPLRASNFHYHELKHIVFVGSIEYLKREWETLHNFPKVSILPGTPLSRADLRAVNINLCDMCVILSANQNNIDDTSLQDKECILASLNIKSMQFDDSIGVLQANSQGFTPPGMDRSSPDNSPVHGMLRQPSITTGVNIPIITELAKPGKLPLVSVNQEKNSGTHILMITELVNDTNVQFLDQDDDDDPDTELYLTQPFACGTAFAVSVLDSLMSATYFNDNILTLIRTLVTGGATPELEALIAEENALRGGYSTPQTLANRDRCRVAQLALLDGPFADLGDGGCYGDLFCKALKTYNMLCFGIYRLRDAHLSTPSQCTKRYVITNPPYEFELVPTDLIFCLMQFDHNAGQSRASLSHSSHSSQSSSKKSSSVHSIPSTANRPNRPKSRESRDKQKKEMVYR
Chain of rat muscle maxi-KCa channel, intracellular sites (Q62976 whole entry): as above

dendrotoxin I (QPLRKLCILHRNPGRCYQKIPAFYYNQKKKQCEGFTWSGCGGNSNRFKTIEECRRTCIRK; ends and bridges not checked; cysteine pairing not given here; UniProt P00979 1-60, looked up) [DTX-I]
Kd [1, 9]: 16.5 nM | Kd ([1]; read-out: equilibrium dissociation constant J1 = j−1/4j1 (DTX-I from SDTX), DTX-I, unoccupied channel, +30 mV, 50 mM KCl, pH 7.4): 16.5 nM | Kd ([2]; read-out: equilibrium dissociation constant J2, DTX-I binding to BPTI-occupied channel, from slope of τBURST vs [BPTI], Eq. 7, 460 nM DTX-I, +30 mV, 50 mM KCl, pH 7.4): 178 nM | Kd ([3]; read-out: equilibrium dissociation constant J3 (DTX-I from BBP/DTX), DTX-I binding to BP-blocked state, from τBP, Eq. 19, +30 mV, 50 mM KCl, pH 7.4): 139 nM

CC[N+](CC)(CC)CC [TEA, tetraethylammonium]
effect of internal TEA on BP association ([4]; data not shown): decreases the association rate of BP homologue in a competitive fashion | binding interaction of external TEA with internal DTX-I [5]: no detectable binding interaction | effect of BPTI or DTX-I on blocking affinity of internal blocker (maxi-KCa channels; Ba^2+ with BPTI, internal TEA with DTX-I, ref Lucchesi and Moczydlowski, 1991): not significantly affected | inhibition of ball peptide block by TEA (maxi-KCa channels; ref Toro et al., 1992): inhibits ball peptide block of the maxi-KCa channel in a strictly competitive fashion

Shaker ball peptide: 20-residue NH2 terminus of the Shaker K^+ channel of Drosophila that mediates rapid inactivation (MAAVAVLYVLGKKRQHRKKQ)
block of maxi-KCa channels (maxi-KCa channels; ref Foster et al., 1992, Toro et al.): known to block maxi-KCa channels by a pore-occlusion mechanism | block of cyclic nucleotide–gated channels [6]: blocks other types of ion channels

bovine pancreatic trypsin inhibitor [BPTI]
probability of the channel residing in the fully open conductance state ([1]; 8 μM internal BPTI (1.0 at 0 μM), +30 mV): ~0.15 | mean lifetime of BPTI-induced substate (τS) ([1]; BPTI alone, internal, 1-8 μM, +30 mV, symmetrical 50 mM KCl, 10 mM MOPS-KOH pH 7.4, 200 μM internal Ca2+, 20–23°C, mean of four τS means, single-exponential): ~0.41 s and 0.411 ± 0.022 s | apparent association rate constant 4k1 ([1]; BPTI alone, internal, fit of τU to Eq. 2, +30 mV, 50 mM KCl, pH 7.4): 1.63 ± 0.07 × 10^6 s^−1M^−1 | dissociation rate constant k−1 ([1]; BPTI alone, internal, from τS (Eq. 1), ±SEM, +30 mV, 50 mM KCl, pH 7.4): 2.43 ± 0.13 s⁻¹ | equilibrium dissociation constant K1 (kinetic ratio k−1/4k1) ([1]; BPTI, unoccupied channel, +30 mV, 50 mM KCl, pH 7.4): 1.49 ± 0.10 µM and 1.49 µM | Hill coefficient n ([1]; fit of PU vs [BPTI]): 1.0 | substate current level ([1]; ligand alone, internal, +30 mV): ~27 % of unitary current | Kd [1, 9]: 1490 nM | binding kinetics when studied alone ([1]; words): one-site binding kinetics | relief of the DTX substate ([2]; 8 μM BPTI, 460 nM DTX-I): ~30% | slope of τBURST vs [BPTI] ([2]; BPTI titration at 460 nM DTX-I, measured): 3.25 s/µM | KApp for relief of normalized DTX-substate probability, best fit to Eq. 10 ([2]; BPTI titration, 460 nM DTX-I): 17.8 µM and 17.8 ± 1.7 µM | decrease of BPTI affinity when DTX-I is bound (K2/K1) ([2]; DTX-occupied vs unoccupied channel): 11.7 fold and 11.7 ± 2.1 fold and ~11 fold | increase in mean τS-DTX ([2]; over 0–8 μM BPTI at 460 nM DTX-I): 47% | Kd ([2]; read-out: Kd of BPTI when DTX-I is bound, abstract, DTX-occupied channel): 17500 nM | inhibition of chymotrypsin/trypsin family serine proteinases [7]: potent inhibitors

MAAVAVLYVLGKKRQHRKKQ [BP]
Kd ([4]; equilibrium dissociation constant B1 = b−1/b1 (BP from BBP), unoccupied channel, kinetic ratio): 7.16 nM | Kd ([4]; equilibrium dissociation constant B1 from PU vs [BP] (Eq. 15), 4.5–6.5 h data pooled from three to seven single channels): 8.85 nM | kon ([4]; pH 7.4, read-out: bimolecular association rate constant b1 (BP to U)): 8.17e+07 M⁻¹ s⁻¹ | koff ([4]; pH 7.4, read-out: dissociation rate constant b−1 (BP from BBP)): 0.585 s⁻¹ | Kd [3]: 57 nM | kon ([3]; pH 7.4, read-out: association rate constant b2 (BP to SDTX)): 1.85e+06 M⁻¹ s⁻¹ | koff ([3]; read-out: dissociation rate constant b−2 (BP from BBP/DTX)): 0.105 s⁻¹

charybdotoxin [ChTX]
binding interaction of external ChTX with internal DTX-I ([8]; 460 nM internal DTX-I): no detectable binding interaction | koff of ChTX, presence of DTX-I ([8]; 460 nM internal DTX-I, +30 mV): 0.0350 ± 0.0003 s⁻¹ | kon of ChTX, presence of DTX-I ([8]; 460 nM internal DTX-I, +30 mV): 2.89 ± 0.51 × 10^7 s^−1M^−1 | koff of ChTX, absence of DTX-I ([8]; external ChTX (10 nM), +30 mV): 0.0369 ± 0.0004 s⁻¹ | kon of ChTX, absence of DTX-I ([8]; external ChTX (10 nM), +30 mV): 2.77 ± 0.42 × 10^7 s^−1M^−1 | Kd ([8]; read-out: Kd of ChTX (koff/kon), absence of DTX-I, external ChTX (10 nM), +30 mV): 1.33 ± 0.2 nM
